# Reference: PMC9844543 (Nano letters, 2022)
# Assay: Critical gelation concentration by vial inversion after addition of PBS
# Format: physicochemical
# Summary of the method: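 Self-assembling collagen-binding peptide amphiphile filaments were dissolved in water. They were either left unsprayed, sprayed with an atomizer, or emitted from a jet nebulizer as a respirable aerosol. PBS was then added to give 1× PBS, and gelation was judged by vial inversion.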
sequence,measurement,setting,value
LRELHLNNN [CBDA],critical gelation concentration (CGC),after spraying with an atomizer,1 mM
same,critical gelation concentration (CGC),"filaments in water, PBS added to final 1× PBS, not sprayed",~ 1 mM
